Key:
Assay type in all cases: cell-based
[1] = tested on: SK-N-MC; assay: Cytotoxicity against human SK-N-MC cell at 10 uM after 24 hrs by MTS assay
[2] = tested on: HeLa; assay: Cytotoxicity against human HeLa cells at 1 to 10 uM after 24 hrs by MTS assay
How it was run: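 HeLa cells at ~80% confluence, uninfected, exposed to 1–100 μM PPMO or water (mock) in serum-free DMEM-F-12 (1:1) for 24 h. MTS reagent was added for 4 h and absorbance read at 492 nm. Viability was expressed as percent of water-treated cells (set to 100%), averaged over 12 wells.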

[3] = tested on: Vero; assay: Cytotoxicity against African green monkey Vero cells at 10 uM after 24 hrs by MTS assay; settings: chlorocebus sabaeus

Measured: Activity

Cc1cn([C@H]2CN(P(=O)(OC[C@@H]3CN(P(=O)(OC[C@@H]4CN(P(=O)(OC[C@@H]5CN(P(=O)(OC[C@@H]6CN(P(=O)(OC[C@@H]7CN(P(=O)(OC[C@@H]8CN(P(=O)(OC[C@@H]9CNC[C@H](n%10cnc%11c(=O)[nH]c(N)nc%11%10)O9)N(C)C)C[C@H](n9cnc%10c(N)ncnc%109)O8)N(C)C)C[C@H](n8cnc9c(=O)[nH]c(N)nc98)O7)N(C)C)C[C@H](n7cnc8c(N)ncnc87)O6)N(C)C)C[C@H](n6ccc(N)nc6=O)O5)N(C)C)C[C@H](n5ccc(N)nc5=O)O4)N(C)C)C[C@H](n4cnc5c(N)ncnc54)O3)N(C)C)C[C@@H](COP(=O)(N(C)C)N3C[C@@H](COP(=O)(N(C)C)N4C[C@@H](COP(=O)(N(C)C)N5C[C@@H](COP(=O)(N(C)C)N6C[C@@H](COP(=O)(N(C)C)N7C[C@@H](COP(=O)(N(C)C)N8C[C@@H](COP(=O)(N(C)C)N9C[C@@H](COP(=O)(N(C)C)N%10C[C@@H](COP(=O)(N(C)C)N%11C[C@@H](COP(=O)(N(C)C)N%12C[C@@H](COP(=O)(N(C)C)N%13C[C@@H](COP(=O)(N(C)C)N%14C[C@@H](COP(=O)(N(C)C)N%15C[C@@H](COP(=O)(N(C)C)N%16CCN(C(=O)[C@H](CS)NC(=O)[C@H](Cc%17ccccc%17)NC(=O)[C@H](Cc%17ccccc%17)NC(=O)[C@H](CCCNC(=N)N)NC(=O)[C@H](CCCNC(=N)N)NC(=O)[C@H](CCCNC(=N)N)NC(=O)[C@H](CCCNC(=N)N)NC(=O)[C@H](CCCNC(=N)N)NC(=O)[C@H](CCCNC(=N)N)NC(=O)[C@H](CCCNC(=N)N)NC(=O)[C@H](CCCNC(=N)N)NC(=O)[C@@H](N)CCCNC(=N)N)CC%16)O[C@@H](n%16ccc(N)nc%16=O)C%15)O[C@@H](n%15cnc%16c(N)ncnc%16%15)C%14)O[C@@H](n%14cnc%15c(N)ncnc%15%14)C%13)O[C@@H](n%13cnc%14c(N)ncnc%14%13)C%12)O[C@@H](n%12cnc%13c(=O)[nH]c(N)nc%13%12)C%11)O[C@@H](n%11cnc%12c(=O)[nH]c(N)nc%12%11)C%10)O[C@@H](n%10cc(C)c(=O)[nH]c%10=O)C9)O[C@@H](n9cnc%10c(N)ncnc%109)C8)O[C@@H](n8ccc(N)nc8=O)C7)O[C@@H](n7cnc8c(N)ncnc87)C6)O[C@@H](n6cc(C)c(=O)[nH]c6=O)C5)O[C@@H](n5cnc6c(N)ncnc65)C4)O[C@@H](n4cnc5c(=O)[nH]c(N)nc54)C3)O2)c(=O)[nH]c1=O (some centres undefined)
Non-toxic: all assays above

Cc1cn([C@H]2CN(P(=O)(OC[C@@H]3CN(P(=O)(OC[C@@H]4CN(P(=O)(OC[C@@H]5CN(P(=O)(OC[C@@H]6CN(P(=O)(OC[C@@H]7CNC[C@H](n8cnc9c(=O)[nH]c(N)nc98)O7)N(C)C)C[C@H](n7ccc(N)nc7=O)O6)N(C)C)C[C@H](n6cnc7c(N)ncnc76)O5)N(C)C)C[C@H](n5cnc6c(N)ncnc65)O4)N(C)C)C[C@H](n4ccc(N)nc4=O)O3)N(C)C)C[C@@H](COP(=O)(N(C)C)N3C[C@@H](COP(=O)(N(C)C)N4C[C@@H](COP(=O)(N(C)C)N5C[C@@H](COP(=O)(N(C)C)N6C[C@@H](COP(=O)(N(C)C)N7C[C@@H](COP(=O)(N(C)C)N8C[C@@H](COP(=O)(N(C)C)N9C[C@@H](COP(=O)(N(C)C)N%10C[C@@H](COP(=O)(N(C)C)N%11C[C@@H](COP(=O)(N(C)C)N%12C[C@@H](COP(=O)(N(C)C)N%13C[C@@H](COP(=O)(N(C)C)N%14C[C@@H](COP(=O)(N(C)C)N%15C[C@@H](COP(=O)(N(C)C)N%16C[C@@H](COP(=O)(N(C)C)N%17C[C@@H](COP(=O)(N(C)C)N%18CCN(C(=O)[C@H](CS)NC(=O)[C@H](Cc%19ccccc%19)NC(=O)[C@H](Cc%19ccccc%19)NC(=O)[C@H](CCCNC(=N)N)NC(=O)[C@H](CCCNC(=N)N)NC(=O)[C@H](CCCNC(=N)N)NC(=O)[C@H](CCCNC(=N)N)NC(=O)[C@H](CCCNC(=N)N)NC(=O)[C@H](CCCNC(=N)N)NC(=O)[C@H](CCCNC(=N)N)NC(=O)[C@H](CCCNC(=N)N)NC(=O)[C@@H](N)CCCNC(=N)N)CC%18)O[C@@H](n%18cnc%19c(=O)[nH]c(N)nc%19%18)C%17)O[C@@H](n%17cc(C)c(=O)[nH]c%17=O)C%16)O[C@@H](n%16ccc(N)nc%16=O)C%15)O[C@@H](n%15cc(C)c(=O)[nH]c%15=O)C%14)O[C@@H](n%14cnc%15c(=O)[nH]c(N)nc%15%14)C%13)O[C@@H](n%13cc(C)c(=O)[nH]c%13=O)C%12)O[C@@H](n%12cc(C)c(=O)[nH]c%12=O)C%11)O[C@@H](n%11cc(C)c(=O)[nH]c%11=O)C%10)O[C@@H](n%10ccc(N)nc%10=O)C9)O[C@@H](n9cnc%10c(=O)[nH]c(N)nc%109)C8)O[C@@H](n8cc(C)c(=O)[nH]c8=O)C7)O[C@@H](n7cc(C)c(=O)[nH]c7=O)C6)O[C@@H](n6cc(C)c(=O)[nH]c6=O)C5)O[C@@H](n5cc(C)c(=O)[nH]c5=O)C4)O[C@@H](n4ccc(N)nc4=O)C3)O2)c(=O)[nH]c1=O (some centres undefined)
Non-toxic: all assays above

Cc1cn([C@H]2CNC[C@@H](COP(=O)(N(C)C)N3C[C@@H](COP(=O)(N(C)C)N4C[C@@H](COP(=O)(N(C)C)N5C[C@@H](COP(=O)(N(C)C)N6C[C@@H](COP(=O)(N(C)C)N7C[C@@H](COP(=O)(N(C)C)N8C[C@@H](COP(=O)(N(C)C)N9C[C@@H](COP(=O)(N(C)C)N%10C[C@@H](COP(=O)(N(C)C)N%11C[C@@H](COP(=O)(N(C)C)N%12C[C@@H](COP(=O)(N(C)C)N%13C[C@@H](COP(=O)(N(C)C)N%14C[C@@H](COP(=O)(N(C)C)N%15C[C@@H](COP(=O)(N(C)C)N%16C[C@@H](COP(=O)(N(C)C)N%17C[C@@H](COP(=O)(N(C)C)N%18C[C@@H](COP(=O)(N(C)C)N%19C[C@@H](COP(=O)(N(C)C)N%20C[C@@H](COP(=O)(N(C)C)N%21C[C@@H](COP(=O)(N(C)C)N%22C[C@@H](COP(=O)(N(C)C)N%23CCN(C(=O)[C@H](CS)NC(=O)[C@H](Cc%24ccccc%24)NC(=O)[C@H](Cc%24ccccc%24)NC(=O)[C@H](CCCNC(=N)N)NC(=O)[C@H](CCCNC(=N)N)NC(=O)[C@H](CCCNC(=N)N)NC(=O)[C@H](CCCNC(=N)N)NC(=O)[C@H](CCCNC(=N)N)NC(=O)[C@H](CCCNC(=N)N)NC(=O)[C@H](CCCNC(=N)N)NC(=O)[C@H](CCCNC(=N)N)NC(=O)[C@@H](N)CCCNC(=N)N)CC%23)O[C@@H](n%23cnc%24c(=O)[nH]c(N)nc%24%23)C%22)O[C@@H](n%22cnc%23c(=O)[nH]c(N)nc%23%22)C%21)O[C@@H](n%21ccc(N)nc%21=O)C%20)O[C@@H](n%20cnc%21c(=O)[nH]c(N)nc%21%20)C%19)O[C@@H](n%19cc(C)c(=O)[nH]c%19=O)C%18)O[C@@H](n%18ccc(N)nc%18=O)C%17)O[C@@H](n%17cc(C)c(=O)[nH]c%17=O)C%16)O[C@@H](n%16cc(C)c(=O)[nH]c%16=O)C%15)O[C@@H](n%15ccc(N)nc%15=O)C%14)O[C@@H](n%14ccc(N)nc%14=O)C%13)O[C@@H](n%13cnc%14c(N)ncnc%14%13)C%12)O[C@@H](n%12cc(C)c(=O)[nH]c%12=O)C%11)O[C@@H](n%11cnc%12c(=O)[nH]c(N)nc%12%11)C%10)O[C@@H](n%10cnc%11c(N)ncnc%11%10)C9)O[C@@H](n9cc(C)c(=O)[nH]c9=O)C8)O[C@@H](n8ccc(N)nc8=O)C7)O[C@@H](n7cnc8c(N)ncnc87)C6)O[C@@H](n6ccc(N)nc6=O)C5)O[C@@H](n5cnc6c(N)ncnc65)C4)O[C@@H](n4cnc5c(=O)[nH]c(N)nc54)C3)O2)c(=O)[nH]c1=O (some centres undefined)
Non-toxic: all assays above

From ChEMBL document CHEMBL1629545, “A morpholino oligomer targeting highly conserved internal ribosome entry site sequence is able to inhibit multiple species of picornavirus” (Antimicrob Agents Chemother, 2008)
